Experiment [1] is described as follows: nonspecific flux increase, KCNQ1-free cells – parental CHO cells, counter-screen for KCNQ1 potentiator project (AID 493006;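 active = duplicate-averaged activation above buffer control mean plus 5 SD of those controls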). Conditions: parental CHO-K1 cells, FluxOR thallium flux, at 10 µM; stronger effect = higher value. The gist of the method: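 Assay system: Untransfected host CHO-K1 cells with FluxOR thallium dye | Probe or stimulus: Potassium/thallium depolarization pulse | Schedule: Overnight 37 °C plating, 90 min RT dye, 20 min compound | Detection: Kinetic thallium-flux fluorescence | Read-out: Max-minus-min fluorescence over baseline, percent of buffer-to-R-L3 span | Benchmarks: Low control buffer, high control R-L3 activator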
Background: A counterscreen serves to expose hits that act by an unwanted route or on another target.

In experiment [2] the target is Potassium voltage-gated channel subfamily KQT member 1 (Homo sapiens) (UniProt P51787). The experiment in a line: enhancement of KCNQ1 channel thallium flux – FluxOR thallium flux, CHO cells, duplicates, confirmation (AID 493007).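 As to outcome: cells depolarized by a potassium plus thallium sulfate stimulus after compound.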 Conditions: KCNQ1 cell line, FluxOR thallium flux fluorescence, at 10 µM; stronger effect = higher value, % of reference activator effect, buffer zero. The procedure, abridged: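 Material: KCNQ1-expressing CHO cell line; Incubation: FluxOR dye loading 90 min, compound exposure 20 min, room temperature; Detection: FluxOR Tl+ flux fluorescence, 10 s baseline plus 110 s recording; Read-out: percent activation between buffer and R-L3 responses; Control set: buffer-only wells as 0% and R-L3 activator as 100%; Replication: duplicate wells per compound.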

Experiment [3] concerns the target Potassium voltage-gated channel subfamily KQT member 2 (Rattus norvegicus) (UniProt O88943). The experiment in a line: KCNQ2 thallium flux enhancement – KCNQ2-CHO-K1 cells, selectivity assay for KCNQ1 potentiator project (AID 493009;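 active = mean duplicate potentiation above the buffer control mean plus 5 SD of buffer wells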;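 also: assay conditions were tuned for KCNQ1 rather than KCNQ2 modulators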). The note with it: FluxOR thallium flux fluorescence, at 10 µM; stronger effect = higher value, scaled: buffer 0, activator control 100.
Experiment [4] has as its target Potassium voltage-gated channel subfamily KQT member 1 (Homo sapiens) (UniProt P51787). Briefly: KCNQ1 activators by electrophysiology – IonWorks patch clamp, KCNQ1-CHO cells, orthogonal assay for KCNQ1 potentiator project, confirmation (AID 493184;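 active = current rise at least 3 SD above the untreated control mean in each of two repeat wells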). Conditions: automated patch clamp current, at 10 µM; stronger effect = higher value. The procedure, abridged: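 assay system = KCNQ1-expressing CHO cells | medium = external bath solution at pH 7.4 | probe or stimulus = 2,000 ms depolarization, -90 to +40 mV | compound dosing = 10 µM final, single point | measured by = automated voltage clamp, amphotericin B perforated patch | measure = percent current increase versus pre-compound level | replication = duplicates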
A general note: In patch-clamp work, channel activity is measured electrically.

The source made the active and inactive calls.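 The calls were made as follows, unless noted: active = potentiation averaged over duplicate wells exceeding buffer-only control mean by more than 3 SD; inactive = the rest.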

Chain of Potassium voltage-gated channel subfamily KQT member 1 (Homo sapiens) (P51787 whole entry, looked up): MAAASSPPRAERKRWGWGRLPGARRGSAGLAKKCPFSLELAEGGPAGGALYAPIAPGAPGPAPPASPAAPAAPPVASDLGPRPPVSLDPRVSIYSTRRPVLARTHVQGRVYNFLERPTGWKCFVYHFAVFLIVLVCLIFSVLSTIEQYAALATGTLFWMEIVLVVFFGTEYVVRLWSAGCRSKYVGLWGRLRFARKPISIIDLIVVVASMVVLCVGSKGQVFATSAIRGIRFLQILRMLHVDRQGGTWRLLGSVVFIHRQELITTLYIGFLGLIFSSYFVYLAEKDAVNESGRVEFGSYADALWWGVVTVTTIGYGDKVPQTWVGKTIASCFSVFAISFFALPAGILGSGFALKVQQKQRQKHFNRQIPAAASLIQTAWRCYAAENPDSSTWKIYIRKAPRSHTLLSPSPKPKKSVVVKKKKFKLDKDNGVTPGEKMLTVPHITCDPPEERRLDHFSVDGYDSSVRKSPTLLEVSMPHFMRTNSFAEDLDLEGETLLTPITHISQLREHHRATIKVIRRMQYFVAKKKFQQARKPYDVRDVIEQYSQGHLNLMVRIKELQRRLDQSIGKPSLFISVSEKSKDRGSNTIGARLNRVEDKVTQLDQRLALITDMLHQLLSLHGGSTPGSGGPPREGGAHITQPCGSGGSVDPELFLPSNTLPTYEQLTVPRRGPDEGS
Chain of Potassium voltage-gated channel subfamily KQT member 2 (Rattus norvegicus) (O88943 whole entry, looked up): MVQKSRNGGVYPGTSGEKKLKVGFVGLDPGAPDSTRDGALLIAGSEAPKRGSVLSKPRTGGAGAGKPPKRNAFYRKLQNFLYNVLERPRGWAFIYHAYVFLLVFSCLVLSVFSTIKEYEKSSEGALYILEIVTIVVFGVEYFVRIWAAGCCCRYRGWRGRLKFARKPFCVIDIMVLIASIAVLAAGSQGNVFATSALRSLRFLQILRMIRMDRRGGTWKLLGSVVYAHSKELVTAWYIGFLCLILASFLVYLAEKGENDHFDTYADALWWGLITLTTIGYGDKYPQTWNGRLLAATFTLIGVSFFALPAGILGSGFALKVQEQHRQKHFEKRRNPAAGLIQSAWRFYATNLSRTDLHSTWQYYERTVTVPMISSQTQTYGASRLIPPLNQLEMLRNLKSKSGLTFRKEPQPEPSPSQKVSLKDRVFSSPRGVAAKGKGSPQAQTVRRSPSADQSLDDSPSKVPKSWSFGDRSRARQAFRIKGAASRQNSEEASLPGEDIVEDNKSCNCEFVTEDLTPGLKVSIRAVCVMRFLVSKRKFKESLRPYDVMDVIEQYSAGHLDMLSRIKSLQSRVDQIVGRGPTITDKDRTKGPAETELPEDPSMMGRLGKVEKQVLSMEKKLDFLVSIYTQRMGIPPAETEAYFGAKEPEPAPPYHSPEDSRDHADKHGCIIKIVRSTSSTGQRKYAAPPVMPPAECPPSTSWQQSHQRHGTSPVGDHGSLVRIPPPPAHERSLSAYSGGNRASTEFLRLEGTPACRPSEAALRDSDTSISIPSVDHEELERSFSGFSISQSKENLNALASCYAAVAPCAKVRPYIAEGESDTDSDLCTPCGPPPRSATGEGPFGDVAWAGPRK

For `CC(C)n1c(O)c(N=NC(=O)C2COc3ccccc3O2)c2ccccc21` (stereo not given), the activation in experiment [1] is 234% (active). The potentiation in experiment [2] is 66.5% (active); in experiment [3] it was 208% (active). Also, the result in experiment [4] was inactive.
Taken in the same sequence, the figures for `Cc1ccccc1NC1=NC(=S)N(c2ccccc2)C12CCCCC2` were 176% (active), 26% (active), 156% (active) and “inactive”.
Taken in the same sequence, the figures for `CSc1nc(-c2ccccc2)[nH]c(=S)c1C(C)=O` were 520% (active), 138% (active), 474% (active) and “inactive”.
On to `O=C(NC(=S)Nc1ccccc1N1CCCCC1)c1ccc(F)cc1Cl`, for which the result in experiment [1], in experiment [3] and in experiment [4] was inactive. Also, in experiment [2], the potentiation was 49.5% (active).
Turning to `CNC(C)C#Cc1ccc2sc3cccc(OC)c3c(=O)c2c1` (stereo not given), the outcome in experiment [1], in experiment [2], in experiment [3] and in experiment [4] was inactive.
`O=C(O)c1ccccc1C(=O)NNc1ccc(Cl)cc1`: the outcome in experiment [1], in experiment [2], in experiment [3] and in experiment [4] was inactive.
As for `O=c1c(-c2ccc(Cl)cc2)[n+]([O-])c2ccccc2n1O`, in experiment [1], the activation was 190% (active). Moreover, the outcome in experiment [2] and in experiment [4] was inactive. In addition, the potentiation in experiment [3] was 184% (active).
For `CC1CCc2sc(-c3n[nH]c(=S)o3)cc2C1` (stereo not given), the activation in experiment [1] is 207% (active). In addition, the potentiation in experiment [2] was 30% (active); in experiment [3] it was 179% (active). Besides, the outcome in experiment [4] was inactive.
Taken in the same sequence, the figures for `COc1ccccc1NC(=O)C(=O)NNC(=O)c1ccco1` were 240% (active), 62.5% (active), 210% (active) and “inactive”.
Taken in the same sequence, the figures for `Cc1ccc(/C=C/C(=O)c2ccccc(=O)c2O)c(C)c1` were 244% (active), 118% (active), 280% (active) and “inactive”.
`CCN1C(=O)/C(=C/c2ccc(OCc3ccc(C(=O)O)cc3)c(Cl)c2)NC1=S`: the activation in experiment [1] is 136% (active). Besides, the outcome in experiment [2] and in experiment [4] was inactive. For the same compound, the potentiation in experiment [3] was 168% (active).
Take `COc1ccccc1N1C(=NC(=O)C(C)Oc2ccccc2)SC2CS(=O)(=O)CC21` (stereo not given): the outcome in experiment [1], in experiment [2], in experiment [3] and in experiment [4] was inactive.
Turning to `CC1(C)CC(=O)C2=C(C1)c1c(ccc3ccccc13)NC2c1cc([N+](=O)[O-])cc([N+](=O)[O-])c1O` (stereo not given), the result in experiment [1], in experiment [2], in experiment [3] and in experiment [4] was inactive.
As for `Nc1nc(N)c2sc3nc4c(cc3c2n1)CCC4`, the result in experiment [1], in experiment [2], in experiment [3] and in experiment [4] was inactive.
For `CC1CCCC(NC(=S)NC(=O)c2ccccc2Br)C1C` (stereo not given), the result in experiment [1], in experiment [3] and in experiment [4] was inactive. In experiment [2], the potentiation was 29.5% (active).
For `O=C(CSc1nc2ccccc2[nH]1)N/N=C/c1ccncc1`, the result in experiment [1], in experiment [2], in experiment [3] and in experiment [4] was inactive.
For the compound `Cc1ccccc1NC(=S)NNC(=O)c1csc2c1CCC(C)C2` (stereo not given), the activation in experiment [1] was 174% (active). For the same compound, the potentiation in experiment [2] is 30% (active); in experiment [3], 200% (active). Moreover, the outcome in experiment [4] was inactive.
Taken in the same sequence, the figures for `CC1CCCN(c2ccc(C(=O)NCc3ccccc3)cn2)C1` (stereo not given) were 155% (active), 26% (active), 152% (active) and “inactive”.
Turning to `COc1cc(CN2CCC(C)CC2)ccc1OCc1ccccc1`, the activation in experiment [1] was 292% (active). For the same compound, the figures for the potentiation in experiment [2] and in experiment [3] were 90% (active) and 300% (active), respectively. In addition, the outcome in experiment [4] was inactive.
For the compound `O=C(CC1C(=O)NCCN1Cc1cccc(F)c1)NCCCN1CCCC1=O` (stereo not given), the outcome in experiment [1], in experiment [2], in experiment [3] and in experiment [4] was inactive.
For the compound `CCNC(=S)/N=C(\N)Nc1nc(C)c2cc(C)ccc2n1`, the outcome in experiment [1], in experiment [2], in experiment [3] and in experiment [4] was inactive.
For `OCCCCNCc1ccc(OCc2ccc(Cl)cc2Cl)cc1`, the result in experiment [1], in experiment [3] and in experiment [4] was inactive. Moreover, the potentiation in experiment [2] was 23.5% (active).
For `O=C(NC(=S)Nc1ccccc1N1CCCCC1)c1cccs1`, the activation in experiment [1] was 212% (active). Moreover, the potentiation was 133% (active) in experiment [2] and 234% (active) in experiment [3]. The result in experiment [4] was inactive.
On to `C=CCn1c(=S)[nH]c2scc(-c3ccc(C)o3)c2c1=O`, for which the activation in experiment [1] is 550% (active). Further, the potentiation is 276% (active) in experiment [2] and 580% (active) in experiment [3]. Further, the outcome in experiment [4] was inactive.
As for `CCCc1cc(=O)[nH]c(SCC(=O)NC(=O)c2ccccc2)n1`, the result in experiment [1], in experiment [2], in experiment [3] and in experiment [4] was inactive.
Consider `COC(=O)CCCC[C@@H]1SC[C@@H](NC(=O)OC)[C@@H]1NC(=O)OC`, for which the outcome in experiment [1], in experiment [2], in experiment [3] and in experiment [4] was inactive.
In the case of `CCCn1c(SCN2C(=O)c3ccccc3C2=O)nc2cc(Cl)ccc2c1=O`, the activation in experiment [1] was 179% (active). Further, the potentiation in experiment [2] was 39.5% (active); in experiment [3], 196% (active). Moreover, in experiment [4], the result was inactive.
For the compound `CCC(=O)NC(=Nc1nc2ccccc2s1)NC(=O)CC`, the outcome in experiment [1], in experiment [2], in experiment [3] and in experiment [4] was inactive.
As to `CC(=O)NC(NC(C)=O)c1ccc(N(C)C)cc1`, the result in experiment [1], in experiment [2], in experiment [3] and in experiment [4] was inactive.
In the case of `CCOC(=O)c1cnc2c(C)c(Cl)ccc2c1N1CCN(CC)CC1`, the outcome in experiment [1], in experiment [2], in experiment [3] and in experiment [4] was inactive.

(Values after PubChem BioAssay.)
